An excerpt weighted towards active compounds, which were near 1.8% of everything screened.
NPY-Y2 PAM-ag: potentiators or agonists of human neuropeptide Y receptor Y2 | P49146 | cells expressing NPY-Y2, potentiator/agonist read-out | activation, % at 3.6 µM | actives 0.45% (n = 220,000) | AID 1359; in the data active means activation above about 27%;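 further: cells stimulated with NPY near EC25 plus isoproterenol at EC100; 0% = vehicle plus submaximal agonist and 100% = vehicle plus saturating agonist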
NPY-Y1 antag: NPY-Y1 (human) receptor antagonism | HEK293-CNG Y1 cells, membrane potential fluorescence; NPY at EC95, then isoproterenol | AID 1040 | P25929 | actives 1% (n = 200,000) | inhibition, % at 3.6 µM;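 active means inhibition above the campaign mean inhibition of all tested compounds plus 3 SD, cut at about 20% in these data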;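 further: 0% = DMSO wells given NPY plus isoproterenol and 100% = isoproterenol alone without NPY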
Target sequence (P25929 whole entry, looked up): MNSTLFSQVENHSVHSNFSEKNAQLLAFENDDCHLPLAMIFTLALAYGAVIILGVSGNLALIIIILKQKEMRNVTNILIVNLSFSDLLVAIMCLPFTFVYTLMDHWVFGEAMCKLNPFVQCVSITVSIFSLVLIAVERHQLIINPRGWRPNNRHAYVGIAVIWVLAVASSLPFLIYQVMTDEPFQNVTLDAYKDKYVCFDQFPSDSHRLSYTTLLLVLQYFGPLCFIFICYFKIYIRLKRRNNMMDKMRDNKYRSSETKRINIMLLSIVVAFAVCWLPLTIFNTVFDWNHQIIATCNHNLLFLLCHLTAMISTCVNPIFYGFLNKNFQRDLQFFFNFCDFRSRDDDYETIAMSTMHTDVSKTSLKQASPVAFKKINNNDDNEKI
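Material: Y1- and CNG-channel-expressing HEK293 cells / Probe or stimulus: NPY 25 nM then isoproterenol 1 µM plus Ro 20-1724 25 µM / Doses: 3.6 µM single dose, DMSO 0.4% / Schedule: compound incubation 1 h at room temperature, readout 45 min post-stimulation / Signal: membrane potential fluorescence / Benchmarks: isoproterenol-only wells as full block versus NPY-plus-isoproterenol wells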
NPY-Y2 antag: antagonists of human neuropeptide Y receptor Y2; actives 0.99% (n = 140,000); NPY-Y2 expressing cells, antagonist mode; P49146; inhibition, % at 2.7 µM; in the data active means inhibition above about 17%;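 further: 0% = vehicle with agonist challenge and 100% = reference antagonist with challenge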
NPY1 pot ag: potentiators or agonists of human neuropeptide Y receptor Y1. P25929. NPY-Y1 expressing cells, potentiator/agonist activation. activation, % at 3.6 µM. actives 0.37% (n = 220,000). AID 1304; in the data active means activation above about 33%, passing the limit was not always enough;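 further: cells stimulated with NPY at EC10 then isoproterenol at EC100; 0% = low agonist plus stimulus and 100% = saturating agonist plus stimulus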
* marks the source's active call; other numbers are inactive results.

How did O=C(c1cc2ccccc2[nH]1)N1CCOCC1 do in these assays?
NPY-Y2 PAM-ag: 1.8; NPY-Y1 antag: 5.0; NPY-Y2 antag: 0.5; NPY1 pot ag: -14.0

How did COc1ccc2nc(NC(=O)C3CCN(S(=O)(=O)c4cccc5nsnc45)CC3)sc2c1 do in these assays?
NPY-Y2 PAM-ag: 29.4; NPY-Y1 antag: -8.1; NPY-Y2 antag: -1.7; NPY1 pot ag: 46.8*

What do the screens show for `c1ccc(OCCCc2nc(-c3ccncc3)no2)cc1`?
NPY-Y2 PAM-ag: -7.3; NPY-Y1 antag: 10.5; NPY-Y2 antag: 3.3; NPY1 pot ag: -1.2

How did O=C(c1nn(Cc2ccccc2)c(=O)c2ccccc12)N1CCN(c2ccccn2)CC1 do in these assays?
NPY-Y2 PAM-ag: -8.6; NPY-Y1 antag: 46.4*; NPY-Y2 antag: 20.3*; NPY1 pot ag: -34.0

Results for CC(=O)Oc1ccc2c(c1)Oc1cc(OC(C)=O)ccc1C21OC(=O)c2ccccc21 ?
NPY-Y2 PAM-ag: 17.4; NPY-Y1 antag: 32.1*; NPY-Y2 antag: 79.1*; NPY1 pot ag: -21.4

How did COc1cccc2sc(N(CCN(C)C)C(=O)/C=C/c3cccs3)nc12 do in these assays?
NPY-Y2 PAM-ag: 100.0*; NPY-Y1 antag: -6.7; NPY1 pot ag: 97.6*

How did CCOC(=O)CSc1nc2ccc(NC(=O)CSc3nnnn3Cc3ccccc3)cc2s1 do in these assays?
NPY-Y2 PAM-ag: 98.9*; NPY-Y1 antag: -14.1; NPY-Y2 antag: -3.1; NPY1 pot ag: 103.8*

What do the screens show for `CCC(=O)N1CCc2cc(S(=O)(=O)CCC(=O)Nc3ccc(OC)c(OC)c3)ccc21`?
NPY-Y2 PAM-ag: 12.0; NPY-Y1 antag: -0.9; NPY1 pot ag: 12.9

Results for CCOC(=O)C1=NN(c2cccc(C)c2)C2(S1)SC(C(C)=O)=C(C)N2c1ccccc1 (configuration not stated) ?
NPY-Y2 PAM-ag: -11.2; NPY-Y1 antag: 29.5*; NPY-Y2 antag: 31.7*; NPY1 pot ag: -30.3

How did CC(OC(=O)c1nsc(Cl)c1Cl)C(=O)NC(C)(C)C (configuration not stated) do in these assays?
NPY-Y2 PAM-ag: -6.2; NPY-Y1 antag: 6.4; NPY-Y2 antag: 2.2; NPY1 pot ag: -8.4

Results for Cc1cc(C(C)(C)C)oc1C(=O)N(CC(=O)NC1CCCC1)Cc1ccccc1Cl ?
NPY-Y2 PAM-ag: -20.0; NPY-Y1 antag: 25.6*; NPY-Y2 antag: 27.1*; NPY1 pot ag: -31.2

What do the screens show for `CCn1c(=N)n(CC(O)c2ccccc2)c2ccccc21` (configuration not stated)?
NPY-Y2 PAM-ag: 2.7; NPY-Y1 antag: -0.5; NPY-Y2 antag: 3.2; NPY1 pot ag: -25.2

What do the screens show for `S=c1[nH]cc(-c2ccccc2)n1-c1cccc(Cl)c1`?
NPY-Y2 PAM-ag: 32.4*; NPY-Y1 antag: -5.7; NPY-Y2 antag: -2.5; NPY1 pot ag: 39.2*

Results for CCSC(=O)N(CC)CC(=O)Nc1c(CC)cccc1CC ?
NPY-Y2 PAM-ag: -4.0; NPY-Y1 antag: 15.9; NPY-Y2 antag: 19.6*; NPY1 pot ag: -20.9

Results for CC(C)c1ccc(NC(=S)NN2CCOCC2)cc1 ?
NPY-Y2 PAM-ag: 88.6*; NPY-Y1 antag: 0.9; NPY-Y2 antag: 0.6; NPY1 pot ag: 88.3*

What do the screens show for `COC(=O)COc1ccc(/C=N/NC(=O)c2ccc(N(Cc3ccccc3)S(C)(=O)=O)cc2)cc1`?
NPY-Y2 PAM-ag: 30.8*; NPY-Y1 antag: 2.2; NPY-Y2 antag: 0.0; NPY1 pot ag: 60.9*

What do the screens show for `CC1CCCN(C(=O)C(Cc2ccccc2)n2cccc2)C1` (configuration not stated)?
NPY-Y2 PAM-ag: 3.7; NPY-Y1 antag: 9.3; NPY-Y2 antag: 2.4; NPY1 pot ag: 2.4

Results for Cc1cc(SCC(=O)NN)c2cc(Br)ccc2n1 ?
NPY-Y2 PAM-ag: -22.7; NPY1 pot ag: 23.4

Results for CCOC(=O)c1ccc[n+](CC(=O)Nc2cc(C(F)(F)F)ccc2Cl)c1 ?
NPY-Y2 PAM-ag: -3.6; NPY-Y1 antag: -4.4; NPY1 pot ag: -6.4

How did COc1ccccc1N1CCN(C(=O)CSc2nnc3c4ccccc4nc(Cc4ccccc4)n23)CC1 do in these assays?
NPY-Y2 PAM-ag: -5.0; NPY-Y1 antag: 2.2; NPY-Y2 antag: 0.4; NPY1 pot ag: 13.1

Results for CC(C)N=c1scc(-c2ccco2)n1/N=C/c1ccc(O)c(O)c1 ?
NPY-Y2 PAM-ag: 33.9*; NPY-Y1 antag: -5.2; NPY-Y2 antag: -6.0; NPY1 pot ag: 49.7

What do the screens show for `O=C(CN1C(=O)C2CC=CCC2C1=O)N1CCN(c2ccc([N+](=O)[O-])cc2)CC1` (configuration not stated)?
NPY-Y2 PAM-ag: 0.6; NPY1 pot ag: -17.8

What do the screens show for `Cc1cc(NC(=O)C2CC(=O)N(c3ccccc3)C2)no1` (configuration not stated)?
NPY-Y2 PAM-ag: 1.1; NPY-Y1 antag: -1.4; NPY-Y2 antag: 1.9; NPY1 pot ag: 13.5

What do the screens show for `Cc1cc(C)cc(NC(=S)NCc2ccc3c(c2)OCO3)c1`?
NPY-Y2 PAM-ag: -52.2; NPY-Y1 antag: 30.3*; NPY-Y2 antag: 13.9; NPY1 pot ag: -78.2

How did CCC(Sc1nc2ccccc2o1)C(=O)O (configuration not stated) do in these assays?
NPY-Y2 PAM-ag: -37.7; NPY-Y1 antag: 20.7*; NPY1 pot ag: -12.6

How did CN(C(=O)COC(=O)c1ccc(=O)n(Cc2ccccc2)n1)c1ccccc1 do in these assays?
NPY-Y2 PAM-ag: 0.6; NPY-Y1 antag: 4.5; NPY1 pot ag: 2.4

What do the screens show for `CCCOc1ccc(Cc2c(Cl)nc(SC)nc2N(C)C)cc1`?
NPY-Y2 PAM-ag: -14.1; NPY-Y1 antag: 21.9*; NPY-Y2 antag: 25.7*; NPY1 pot ag: -54.3

How did COc1c(C)cc(C(=O)C2CCCN(C(=O)c3ccc4cc[nH]c4c3)C2)cc1C (configuration not stated) do in these assays?
NPY-Y2 PAM-ag: -10.1; NPY-Y1 antag: 8.0; NPY1 pot ag: -2.1

Results for CCS(=O)(=O)N1Cc2ccccc2CC1C(=O)Nc1ncc(C)s1 (configuration not stated) ?
NPY-Y2 PAM-ag: -2.7; NPY-Y1 antag: 0.9; NPY1 pot ag: -22.6

What do the screens show for `COC(=O)CNC(c1ccccc1)c1cc(Br)ccc1NC(C)=O` (configuration not stated)?
NPY-Y2 PAM-ag: -7.6; NPY-Y1 antag: 20.1*; NPY1 pot ag: -15.2

What do the screens show for `CCCC(c1nnnn1C(C)(C)C)N1CCN(c2ccccc2)CC1` (configuration not stated)?
NPY-Y2 PAM-ag: -1.4; NPY-Y1 antag: 21.1*; NPY1 pot ag: 15.4

What do the screens show for `COc1ccc(CCCC(=O)Nc2ccc(F)cc2)cc1`?
NPY-Y2 PAM-ag: -7.5; NPY-Y1 antag: -1.8; NPY-Y2 antag: 1.0; NPY1 pot ag: 11.0

Results for Cc1ccc(C(=O)N/C(=C\c2ccc(Br)cc2)c2nc(=S)[nH][nH]2)cc1 ?
NPY-Y2 PAM-ag: 21.1; NPY-Y1 antag: -14.1; NPY-Y2 antag: -4.6; NPY1 pot ag: 47.4*

Results for COc1ccc(CN(C(=S)Nc2ccccc2)C2CC(=O)N(c3ccc(F)cc3)C2=O)cc1 (configuration not stated) ?
NPY-Y2 PAM-ag: 18.9; NPY-Y1 antag: -16.7; NPY-Y2 antag: -3.0; NPY1 pot ag: 11.9

Results for CCn1ccnc1CN1CCc2c([nH]c3ccccc23)C1CC(C)C (configuration not stated) ?
NPY-Y2 PAM-ag: -8.6; NPY-Y1 antag: 2.8; NPY1 pot ag: 9.3

How did COc1ccc(CCN(C(=S)Nc2ccccc2)C2CC(=O)N(c3ccccc3)C2=O)cc1 (configuration not stated) do in these assays?
NPY-Y2 PAM-ag: 37.0*; NPY-Y1 antag: -1.9; NPY-Y2 antag: -3.6; NPY1 pot ag: 37.1

Results for Cc1ccccc1NC(=O)/C(=C/c1ccccc1)c1ccccc1 ?
NPY-Y2 PAM-ag: -12.1; NPY-Y1 antag: 21.1*; NPY-Y2 antag: 17.9*; NPY1 pot ag: 0.1

High-throughput results: PubChem BioAssay, The Scripps Research Institute Molecular Screening Center
